Compound activity deposited in PubChem by several laboratories.
This is a sample that favours compounds with a hit; in the whole collection about 3.8% have one here.
NPY2 pot ag – NPY-Y2 potentiators or agonists, primary screen, cell-based; cells expressing NPY-Y2, potentiator/agonist read-out; activation, % at 3.6 µM; 0.45% of 220,000 active; AID 1359, 2008; in the data active = activation above about 27%;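 note: cells stimulated with NPY near EC25 plus isoproterenol at EC100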
NPY1 pot ag – NPY-Y1 receptor potentiators or agonists, primary screen, cell-based. Neuropeptide Y receptor type 1 (Homo sapiens), P25929. NPY-Y1 expressing cells, potentiator/agonist activation. activation, % at 3.6 µM. 0.37% of 220,000 active. AID 1304, 2008; in the data active = activation above about 33%, passing the limit was not always enough;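 note: cells stimulated with NPY at EC10 then isoproterenol at EC100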
Target sequence (P25929 whole entry, looked up): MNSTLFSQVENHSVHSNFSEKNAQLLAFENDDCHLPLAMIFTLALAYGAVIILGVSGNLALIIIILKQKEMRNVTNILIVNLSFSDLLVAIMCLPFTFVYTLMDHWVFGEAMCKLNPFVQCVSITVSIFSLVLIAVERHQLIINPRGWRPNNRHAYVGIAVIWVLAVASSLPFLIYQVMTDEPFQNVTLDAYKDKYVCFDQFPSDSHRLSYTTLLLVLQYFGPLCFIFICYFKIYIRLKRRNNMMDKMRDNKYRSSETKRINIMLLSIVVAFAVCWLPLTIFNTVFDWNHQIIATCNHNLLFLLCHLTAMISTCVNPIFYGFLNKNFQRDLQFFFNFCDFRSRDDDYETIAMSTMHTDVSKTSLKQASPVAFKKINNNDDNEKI
RAM network inh – inhibitors of the yeast RAM network, primary screen, dse1pr::URA3 reporter, 5-FOA selection; 1.8% of 190,000 active; S. cerevisiae dse1pr::URA3 reporter, 5-FOA growth OD615, 2 d; analog-sensitive cbk1-as2 kinase mutant strain; inhibition, % at 50 µM; AID 868, 2007;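 active = inhibition above a set limit, 3 SD over mean compound inhibition, cut at about 8.4% in these data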;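 note: inhibition rescues growth on 5-FOA so higher OD means more RAM inhibition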
NPY Y2 blocker – NPY-Y2 receptor antagonists, primary screen, cell-based | inhibition, % at 2.7 µM | 0.99% of 140,000 active | NPY-Y2 expressing cells, antagonist mode
INS promoter inh – inhibitors of insulin promoter-driven GFP, primary screen, imaging, TRM-6 cells, eGFP reporter, cell count | reporter expression induced with tamoxifen | inhibition, % at 2 µM | 0.9% of 130,000 active;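 active = inhibition above the mean plus 3 SD, with well images judged a real hit on visual review, cut at about 60% in these data, passing the limit was not always enough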
NPY Y1 blocker – NPY-Y1 receptor antagonists, primary screen, cell-based | Neuropeptide Y receptor type 1 (Homo sapiens), P25929 | HEK293-CNG Y1 cells, membrane potential fluorescence; NPY at EC95, then isoproterenol | inhibition, % at 3.6 µM | 1% of 200,000 active;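 active = inhibition above the campaign mean inhibition of all tested compounds plus 3 SD, cut at about 20% in these data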
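Test system: HEK293 cells co-expressing NPY Y1 receptor and cyclic-nucleotide gated channel; Also added: NPY (25 nM), isoproterenol (1 µM), Ro 20-1724 (25 µM); Compound dosing: one concentration, 3.6 µM, in 0.4% DMSO; Timing: dye 3 h, compound 60 min room temperature, stimulation 45 min; Technique: Membrane-potential fluorescent dye readout.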
NPY1 antag conf – NPY-Y1 receptor antagonists, retest of hits, confirmation, HEK293-CNG cells, membrane potential fluorescence, triplicate. shares compounds with NPY Y1 blocker. cAMP; NPY challenge against isoproterenol-raised cAMP. inhibition, % at 3.6 µM. 21% of 1,200 active; in the data active = inhibition above about 20%
NPY2 antag ctr – NPY-Y2 receptor antagonists, selectivity check, confirmation, counter-screen for NPY-Y1 antagonist project, HEK293-CNG cells, membrane potential fluorescence, triplicate | shares compounds with NPY Y1 blocker | antagonism; cells given NPY, then isoproterenol | inhibition, % at 3.6 µM | 28% of 1,200 active | AID 1255, 2008
Hits are given with their value. Cut-off read from the data, not from the text of the source, unless noted: active = inhibition above about 17%; inactive = the rest.

What do the screens show for `Cc1ccc(-n2cccn2)c(CN2CCCC(C(=O)c3sccc3C)C2)c1` (stereo not given)?
NPY2 pot ag: inactive; NPY1 pot ag: inactive; RAM network inh: inactive; NPY Y1 blocker: 72; NPY1 antag conf: 32; NPY2 antag ctr: 38

What do the screens show for `CCCOc1ccc(S(=O)(=O)NCc2ccc(OC)cc2)cc1`?
NPY2 pot ag: inactive; NPY1 pot ag: inactive; RAM network inh: inactive; NPY Y2 blocker: inactive; NPY Y1 blocker: 28.2; NPY1 antag conf: inactive; NPY2 antag ctr: inactive

Results for CCC(C)Sc1nc2c(c(=O)[nH]1)C(c1cccs1)C1=C(CCCC1=O)N2 (stereo not given) ?
NPY2 pot ag: inactive; NPY1 pot ag: inactive; RAM network inh: inactive; INS promoter inh: inactive; NPY Y1 blocker: 22.5; NPY1 antag conf: inactive; NPY2 antag ctr: inactive

How did O=C(c1ccc2c(c1)OCO2)C1CCCN(C2CCN(CCc3ccccc3)CC2)C1 (stereo not given) do in these assays?
NPY2 pot ag: inactive; NPY1 pot ag: inactive; RAM network inh: inactive; INS promoter inh: inactive; NPY Y1 blocker: 21.9; NPY1 antag conf: inactive; NPY2 antag ctr: 23.1

How did O=c1c(Cl)c(Nc2cccc(Cl)c2)cnn1-c1nc2ccccc2s1 do in these assays?
NPY2 pot ag: inactive; NPY1 pot ag: inactive; RAM network inh: inactive; NPY Y2 blocker: inactive; INS promoter inh: inactive; NPY Y1 blocker: inactive

How did CCNS(=O)(=O)c1ccc(NS(=O)(=O)c2cc(C)ccc2C)cc1 do in these assays?
NPY2 pot ag: inactive; NPY1 pot ag: inactive; RAM network inh: inactive; NPY Y2 blocker: inactive; INS promoter inh: inactive; NPY Y1 blocker: inactive

How did CC1CCC(C(C)C)C(OC(=O)C[n+]2cc(-c3ccc(Cl)cc3)n3c2CCCCC3)C1 (stereo not given) do in these assays?
NPY2 pot ag: inactive; NPY1 pot ag: inactive; RAM network inh: inactive; NPY Y1 blocker: 80.4; NPY1 antag conf: 45.1; NPY2 antag ctr: 38.6

How did CC(C)Cn1cc(C(=O)NCc2cccs2)c2c3ccccc3n(C)c2c1=O do in these assays?
NPY2 pot ag: inactive; NPY1 pot ag: inactive; RAM network inh: inactive; NPY Y2 blocker: inactive; NPY Y1 blocker: 21; NPY1 antag conf: inactive; NPY2 antag ctr: inactive

Results for Cc1cc(C)cc(OCC(=O)NCc2nc(-c3ccccc3)no2)c1 ?
NPY2 pot ag: inactive; NPY1 pot ag: inactive; RAM network inh: inactive; NPY Y2 blocker: inactive; INS promoter inh: inactive; NPY Y1 blocker: 29; NPY1 antag conf: inactive; NPY2 antag ctr: inactive

How did COc1ccccc1NC(=O)c1cc2c(s1)-c1ccccc1S(=O)(=O)C2 do in these assays?
NPY2 pot ag: inactive; NPY1 pot ag: inactive

Results for Cc1cc(O)c(C(C)C)cc1NS(=O)(=O)c1ccccc1 ?
NPY2 pot ag: inactive; NPY1 pot ag: inactive; RAM network inh: inactive; NPY Y2 blocker: inactive; INS promoter inh: inactive; NPY Y1 blocker: inactive

How did CCOC(=O)C1=C(C)NC2=C(C(=O)CCC2)C1c1cn(Cc2ccc(Cl)cc2Cl)nc1-c1ccccc1 (stereo not given) do in these assays?
NPY2 pot ag: inactive; NPY1 pot ag: inactive; RAM network inh: inactive; NPY Y2 blocker: inactive; NPY Y1 blocker: 35.4; NPY1 antag conf: 30.3; NPY2 antag ctr: 39.3

What do the screens show for `COc1cccc(OC)c1C1=NC(C)(C)CO1`?
NPY2 pot ag: inactive; NPY1 pot ag: inactive

Results for O=C(CNc1cccc([N+](=O)[O-])c1)N/N=C/c1ccc(F)cc1 ?
NPY2 pot ag: inactive; NPY1 pot ag: inactive; RAM network inh: inactive; INS promoter inh: inactive; NPY Y1 blocker: inactive
